From ChEMBL document CHEMBL2396581, “20(S)-Protopanaxadiol (PPD) analogues chemosensitize multidrug-resistant cancer cells to clinical anticancer drugs” (Bioorg Med Chem, 2013) come the findings set out here.

One series deals with ATP-dependent translocase ABCB1 (Homo sapiens, UniProt P08183). The series can be described thus: Inhibition of p-gp in human KB/VCR cells assessed as potentiation of 1 uM docetaxel-induced cytotoxicity at 5 uM after 72 hrs by MTT assay. It counts as cell-based. Summed up: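 KBvcr cells seeded at 5 × 10^3 per well were cotreated with 5 μM compound and 1 μM docetaxel for 72 h. Survival (%) was read by MTT and compared with wells without docetaxel.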
Chain of ATP-dependent translocase ABCB1 (P08183 whole entry): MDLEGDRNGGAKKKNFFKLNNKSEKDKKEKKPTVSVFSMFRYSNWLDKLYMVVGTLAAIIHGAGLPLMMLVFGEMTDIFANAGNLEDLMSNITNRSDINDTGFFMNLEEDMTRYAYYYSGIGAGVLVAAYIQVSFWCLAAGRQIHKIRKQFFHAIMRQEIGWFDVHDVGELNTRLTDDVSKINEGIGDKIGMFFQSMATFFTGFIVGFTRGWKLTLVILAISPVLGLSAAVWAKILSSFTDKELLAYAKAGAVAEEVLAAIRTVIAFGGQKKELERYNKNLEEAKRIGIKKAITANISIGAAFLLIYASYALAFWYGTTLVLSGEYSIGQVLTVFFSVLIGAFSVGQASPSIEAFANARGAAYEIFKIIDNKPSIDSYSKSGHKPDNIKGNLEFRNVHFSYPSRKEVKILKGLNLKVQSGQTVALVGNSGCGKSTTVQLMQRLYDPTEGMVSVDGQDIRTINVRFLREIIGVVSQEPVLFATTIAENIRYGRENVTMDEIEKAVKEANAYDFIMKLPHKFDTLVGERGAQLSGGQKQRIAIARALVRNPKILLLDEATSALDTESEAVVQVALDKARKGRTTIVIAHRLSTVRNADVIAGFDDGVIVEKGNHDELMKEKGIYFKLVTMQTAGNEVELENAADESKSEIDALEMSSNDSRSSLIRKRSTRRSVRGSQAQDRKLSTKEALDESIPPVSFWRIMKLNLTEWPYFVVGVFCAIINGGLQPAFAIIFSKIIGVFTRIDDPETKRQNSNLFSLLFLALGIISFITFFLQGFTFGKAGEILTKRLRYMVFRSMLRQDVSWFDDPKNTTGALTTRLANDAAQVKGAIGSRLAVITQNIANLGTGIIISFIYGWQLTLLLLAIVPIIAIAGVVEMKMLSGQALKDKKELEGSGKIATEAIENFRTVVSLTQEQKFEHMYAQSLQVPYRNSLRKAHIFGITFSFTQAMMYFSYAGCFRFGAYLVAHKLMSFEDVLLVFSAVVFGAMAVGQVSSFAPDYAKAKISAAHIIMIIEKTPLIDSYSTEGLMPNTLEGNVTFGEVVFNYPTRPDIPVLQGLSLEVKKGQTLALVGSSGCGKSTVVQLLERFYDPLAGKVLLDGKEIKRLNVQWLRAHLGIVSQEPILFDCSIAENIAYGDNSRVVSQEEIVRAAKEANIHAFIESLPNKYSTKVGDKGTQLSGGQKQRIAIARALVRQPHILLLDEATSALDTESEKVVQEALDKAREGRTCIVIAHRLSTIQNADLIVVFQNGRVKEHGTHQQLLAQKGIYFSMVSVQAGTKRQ
In the case of `COc1ccc(CNCCC[C@](C)(O)[C@H]2CC[C@]3(C)[C@@H]2[C@H](O)C[C@@H]2[C@@]4(C)CC[C@H](O)C(C)(C)[C@@H]4CC[C@]23C)cc1`, the “inhibition (INH)” value was “Active”.

Regarding `CCCNCCC[C@](C)(O)[C@H]1CC[C@]2(C)[C@@H]1[C@H](O)C[C@@H]1[C@@]3(C)CC[C@H](O)C(C)(C)[C@@H]3CC[C@]12C`, the “inhibition (INH)” value was “Not Active”.

Take `CC1(C)[C@@H](O)CC[C@]2(C)[C@H]3C[C@@H](O)[C@@H]4[C@@H]([C@@](C)(O)CCCNCc5ccccn5)CC[C@@]4(C)[C@]3(C)CC[C@@H]12`: the “inhibition (INH)” value is reported as “Active”.

With `CC(C)=CCC[C@](C)(O)[C@H]1CC[C@]2(C)[C@@H]1[C@H](O)C[C@@H]1[C@@]3(C)CC[C@H](O)C(C)(C)[C@@H]3CC[C@]12C`, the “inhibition (INH)” value was “Not Active”.

As to `CC1(C)[C@@H](O)CC[C@]2(C)[C@H]3C[C@@H](O)[C@@H]4[C@@H]([C@@](C)(O)CCCNCc5ccncc5)CC[C@@]4(C)[C@]3(C)CC[C@@H]12`, the “inhibition (INH)” value is given as “Active”.

In the case of `CC1(C)[C@@H](O)CC[C@]2(C)[C@H]3C[C@@H](O)[C@@H]4[C@@H]([C@@](C)(O)CCCNCCN5CCNCC5)CC[C@@]4(C)[C@]3(C)CC[C@@H]12`, the “inhibition (INH)” value is recorded as “Not Active”.

For the compound `CC1(C)[C@@H](O)CC[C@]2(C)[C@H]3C[C@@H](O)[C@@H]4[C@@H]([C@@](C)(O)CCCNCCc5ccc6c(c5)OCO6)CC[C@@]4(C)[C@]3(C)CC[C@@H]12`, the “inhibition (INH)” value is recorded as “Active”.

`CC1(C)[C@@H](O)CC[C@]2(C)[C@H]3C[C@@H](O)[C@@H]4[C@@H]([C@@](C)(O)CCCNCc5ccc(F)cc5)CC[C@@]4(C)[C@]3(C)CC[C@@H]12`: the “inhibition (INH)” value is recorded as “Active”.

For the compound `COc1ccc(CNCCC[C@](C)(O)[C@H]2CC[C@]3(C)[C@@H]2[C@H](O)C[C@@H]2[C@@]4(C)CC[C@H](O)C(C)(C)[C@@H]4CC[C@]23C)cc1OC`, the “inhibition (INH)” value is given as “Active”.

`CC(C)(C)NCCC[C@](C)(O)[C@H]1CC[C@]2(C)[C@@H]1[C@H](O)C[C@@H]1[C@@]3(C)CC[C@H](O)C(C)(C)[C@@H]3CC[C@]12C`: the “inhibition (INH)” value is recorded as “Not Active”.

Consider `COc1ccc(NCCC[C@](C)(O)[C@H]2CC[C@]3(C)[C@@H]2[C@H](O)C[C@@H]2[C@@]4(C)CC[C@H](O)C(C)(C)[C@@H]4CC[C@]23C)cc1`, for which the “inhibition (INH)” value is given as “Not Active”.

Consider `CNCCC[C@](C)(O)[C@H]1CC[C@]2(C)[C@@H]1[C@H](O)C[C@@H]1[C@@]3(C)CC[C@H](O)C(C)(C)[C@@H]3CC[C@]12C`, for which the “inhibition (INH)” value is recorded as “Not Active”.

On to `CC(C)NCCC[C@](C)(O)[C@H]1CC[C@]2(C)[C@@H]1[C@H](O)C[C@@H]1[C@@]3(C)CC[C@H](O)C(C)(C)[C@@H]3CC[C@]12C`, for which the “inhibition (INH)” value was “Not Active”.

Consider `CCNCCC[C@](C)(O)[C@H]1CC[C@]2(C)[C@@H]1[C@H](O)C[C@@H]1[C@@]3(C)CC[C@H](O)C(C)(C)[C@@H]3CC[C@]12C`, for which the “inhibition (INH)” value is “Not Active”.

With `CC1(C)[C@@H](O)CC[C@]2(C)[C@H]3C[C@@H](O)[C@@H]4[C@@H]([C@@](C)(O)CCCNC5CC5)CC[C@@]4(C)[C@]3(C)CC[C@@H]12`, the “inhibition (INH)” value is given as “Not Active”.

As to `CC1(C)[C@@H](O)CC[C@]2(C)[C@H]3C[C@@H](O)[C@@H]4[C@@H]([C@@](C)(O)CCCNCCCO)CC[C@@]4(C)[C@]3(C)CC[C@@H]12`, the “inhibition (INH)” value is on record as “Not Active”.

With `CC1(C)[C@@H](O)CC[C@]2(C)[C@H]3C[C@@H](O)[C@@H]4[C@@H]([C@@](C)(O)CCCNCCCn5ccnc5)CC[C@@]4(C)[C@]3(C)CC[C@@H]12`, the “inhibition (INH)” value was “Not Active”.

System in a further series: not listed separately
The series can be described thus: Cytotoxicity against human KB/VCR cells assessed as cell viability at 5 uM after 72 hrs by MTT assay. The format is cell-based. In a few lines:
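KB/VCR cells in DMEM with 10% FBS and penicillin/streptomycin, 37 °C, 5% CO2. Cells were allowed to attach for 12 h, then exposed to compound for 72 h. MTT was added for 4 h and formazan read at 490 nm.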
(In general: Tetrazolium dyes change colour on reduction, which living cells bring about.)
With `CC(C)=CCC[C@](C)(O)[C@H]1CC[C@]2(C)[C@@H]1[C@H](O)C[C@@H]1[C@@]3(C)CC[C@H](O)C(C)(C)[C@@H]3CC[C@]12C`, the Activity entry is recorded as “Non-toxic”.

On to `CC1(C)[C@@H](O)CC[C@]2(C)[C@H]3C[C@@H](O)[C@@H]4[C@@H]([C@@](C)(O)CCCNCc5ccc(F)cc5)CC[C@@]4(C)[C@]3(C)CC[C@@H]12`, for which the Activity entry was “Toxic”.
